The test addresses T1, CC1736 (Caulobacter vibrioides, UniProt Q9A7I7).
T1 sequence (Q9A7I7 1-148): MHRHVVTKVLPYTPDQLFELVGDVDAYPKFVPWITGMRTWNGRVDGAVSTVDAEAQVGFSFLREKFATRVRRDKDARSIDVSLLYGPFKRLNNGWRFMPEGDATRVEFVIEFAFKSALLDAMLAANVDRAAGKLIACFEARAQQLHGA
As to the kind of experiment: spin-column desalting separation, lipid extraction, HPLC-UV. Format: binding. The procedure, abridged: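 Protein (2-3 nmol; cytochrome c 8-10 nmol as control) incubated with ligand (0.005–0.27 mM) in 20 mM MES pH 6.4, 100 mM NaCl, 5.0 mM CaCl2, 0.1 mM dodecyl maltoside, 1.0 mM TCEP, 2% ethanol, 45 min, 30 °C. Desalting spin column; protein by Lowry; eluate lipids by reversed-phase HPLC-UV.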
Regarding `COC1=CC(=O)C(C)=C(C/C=C(\C)CC/C=C(\C)CCC=C(C)C)C1=O` [DMQ3], the dissociation constant (Kd) was determined as 140 ± 77 µM.

Consider `COC1=C(OC)C(=O)C(C/C=C(\C)CCC=C(C)C)=C(C)C1=O` [Q2], for which the Kd was determined as 18 ± 2 µM.

For the molecule `COC1=C(OC)C(=O)C(C/C=C(\C)CC/C=C(\C)CCC=C(C)C)=C(C)C1=O` [Q3], the dissociation constant Kd amounted to 35 ± 16 µM.

Source of the values: article PMC3909687 (Biochimica et biophysica acta, 2012).
